ChEMBL document CHEMBL4834396, “Molecular Recognition and Imaging of Human Telomeric G-Quadruplex DNA in Live Cells: A Systematic Advancement of Thiazole Orange Scaffold To Enhance Binding Specificity and Inhibition of Gene Expression” (J Med Chem, 2021)
Activity calls are given as the source filed them. The rule behind the calls is not given here.

Experiments:
[1] = test system: Quadruplex DNA; assay: Binding affinity to telomeric Htg24 G-quadruplex DNA (unknown origin) at 5 uM at pH 7.4 by UV-spectrophotometric titration analysis; type: nucleic-acid assay
Outline: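 UV-vis titration of ligand (5 μM) with Htg24 (0–15 μM) in 10 mM Tris-HCl pH 7.4 containing 60 mM KCl, added until saturation.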

[2] = test system: HepG2; assay: Antiproliferative activity against human HepG2 cells assessed as reduction in cell viability […] by MTT assay; type: functional, cell-based
[3] = test system: Quadruplex DNA [UNDEFINED MUTATION]; assay: Binding affinity to telomeric Htg24 G-quadruplex DNA G23T mutant (unknown origin) assessed as fluorescence signal at 5 uM under pH condition 7.4 by fluorescence titration analysis; type: nucleic-acid assay; conditions: Homo sapiens
Outline: (§1)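 Ligand held at 5 μM and mixed with each Htg24 point mutant in Tris-HCl buffer containing 60 mM KCl, pH 7.4. Fluorescence was read, and the signal change was computed as (F mutant − F wild type)/F wild type.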

[4] = test system: Quadruplex DNA; assay: Binding affinity to wild type telomeric Htg24 G-quadruplex DNA (unknown origin) assessed as antiparallel structure at 5 uM under pH condition 7.4 with 60 mM K+ ion by CD spectra analysis; type: nucleic-acid assay
Outline: (§2)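 CD spectra recorded on G4-DNA and ligand, each at 5 μM, in 10 mM Tris-HCl, pH 7.4, with 60 mM KCl. Scan range 220–340 nm in a 1 mm quartz cuvette, 1 nm bandwidth and step, 0.5 s/point. Each spectrum is the average of three scans.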

[5] = Drug uptake in nucleolus of human U87 cells assessed as imaging of G-quadruplex at 5 uM for 30 mins followed by co-staining with DAPI and measured after 10 mins by confocal laser fluorescence microscopic analysis; type: ADME, subcellular; conditions: u-87mg atcc, 40 min
Outline: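 Live U87 cells were co-stained with ligand (5 μM, 30 min) and DAPI (1 μM, 10 min). Confocal imaging used excitation at 402 nm for DAPI and 488 or 571 nm for the ligand.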

[6] = test system: Quadruplex DNA [UNDEFINED MUTATION]; assay: Binding affinity to telomeric Htg24 G-quadruplex DNA G17A mutant (unknown origin) assessed as negative fluorescence signal at 5 uM under pH condition 7.4 by fluorescence titration analysis; type: nucleic-acid assay; conditions: Homo sapiens
Outline: (§3)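 Ligand 5 μM mixed with wild-type or point-mutant Htg24 in Tris-HCl buffer with 60 mM KCl; signal change calculated as (F mutant − F wild type)/F wild type.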

[7] = test system: Quadruplex DNA [UNDEFINED MUTATION]; assay: Binding affinity to telomeric Htg24 G-quadruplex DNA G22T mutant (unknown origin) assessed as negative fluorescence signal at 5 uM under pH condition 7.4 by fluorescence titration analysis; type: nucleic-acid assay; conditions: Homo sapiens; outline: as §1
[8] = test system: Quadruplex DNA; assay: Stabilization of telomeric Htg24 G-quadruplex DNA (unknown origin) assessed as inhibition of DNA amplification at 20 uM by PCR analysis; type: nucleic-acid assay
Outline: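 Taq polymerase stop assay: Htg24 or its non-G4 mutant template (5 μM) with 2 μM of each oligomer, […] and ligand at 0–20 μM. Cycling was 94 °C for 5 min, then 30 cycles of 94/56/72 °C at 30 s each. Products were resolved on 15% PAGE and stained with SYBR Gold.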

[9] = test system: Quadruplex DNA [UNDEFINED MUTATION]; assay: Binding affinity to telomeric Htg24 G-quadruplex DNA G22C mutant (unknown origin) assessed as negative fluorescence signal at 5 uM under pH condition 7.4 by fluorescence titration analysis; type: nucleic-acid assay; conditions: Homo sapiens; outline: as §1
[10] = test system: Quadruplex DNA [UNDEFINED MUTATION]; assay: Binding affinity to telomeric Htg24 G-quadruplex DNA G15A mutant (unknown origin) assessed as fluorescence signal at 5 uM under pH condition 7.4 by fluorescence titration analysis; type: nucleic-acid assay; conditions: Homo sapiens
[11] = test system: Quadruplex DNA [UNDEFINED MUTATION]; assay: Binding affinity to telomeric Htg24 G-quadruplex DNA G16A mutant (unknown origin) assessed as negative fluorescence signal at 5 uM under pH condition 7.4 by fluorescence titration analysis; type: nucleic-acid assay; conditions: Homo sapiens; outline: as §3
[12] = test system: rRNA; assay: Binding affinity to rRNA (unknown origin) assessed as equilibrium binding constant at 5 uM at 25 degreeC […]; type: nucleic-acid assay
Outline: (§4)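 Fluorescence titration: ligand 5 μM in 10 mM Tris-HCl pH 7.4 with 60 mM KCl, nucleic acid added until saturation, 25 °C. Keq from nonlinear fit of F/F0 to an independent-site model.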

[13] = Drug uptake in nucleolus of human U87 cells assessed as disappearance of fluorescence signal at 5 uM for 30 mins co-stained with DAPI for 10 mins followed by treating with DNase and measured after 30 mins by confocal laser fluorescence microscopic analysis; type: ADME, subcellular; conditions: u-87mg atcc, 1.167 h, time 70 min
[14] = test system: Quadruplex DNA [UNDEFINED MUTATION]; assay: Binding affinity to telomeric Htg24 G-quadruplex DNA G22A mutant (unknown origin) assessed as negative fluorescence signal at 5 uM under pH condition 7.4 by fluorescence titration analysis; type: nucleic-acid assay; conditions: Homo sapiens; outline: as §1
[15] = test system: Quadruplex DNA [UNDEFINED MUTATION]; assay: Effect on confirmation of telomeric Htg24 G-quadruplex DNA G22A mutant (unknown origin) assessed as hybrid topology at 5 uM at pH 7.4 by circular dichroism analysis; type: nucleic-acid assay; conditions: Homo sapiens; outline: as §2
[16] = test system: Quadruplex DNA [UNDEFINED MUTATION]; assay: Binding affinity to telomeric Htg24 G-quadruplex DNA G23A mutant (unknown origin) assessed as fluorescence signal at 5 uM under pH condition 7.4 by fluorescence titration analysis; type: nucleic-acid assay; conditions: Homo sapiens; outline: as §1
[17] = test system: Quadruplex DNA [UNDEFINED MUTATION]; assay: Binding affinity to telomeric Htg24 G-quadruplex DNA T18G mutant (unknown origin) assessed as negative fluorescence signal at 5 uM under pH condition 7.4 by fluorescence titration analysis; type: nucleic-acid assay; conditions: Homo sapiens; outline: as §1
[18] = test system: Quadruplex DNA [UNDEFINED MUTATION]; assay: Binding affinity to telomeric Htg24 G-quadruplex DNA A14G mutant (unknown origin) assessed as negative fluorescence signal at 5 uM under pH condition 7.4 by fluorescence titration analysis; type: nucleic-acid assay; conditions: Homo sapiens; outline: as §3
[19] = test system: DNA; assay: Binding affinity to ds26 DNA (unknown origin) assessed as equilibrium binding constant at 5 uM at 25 degreeC by […]; type: nucleic-acid assay; outline: as §4
[20] = Water solubility of compound at 25 degreeC; type: physicochemical
Outline: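 Solubility in water measured at 25 °C.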

[21] = test system: Quadruplex DNA; assay: Binding affinity to telomeric Htg24 G-quadruplex DNA (unknown origin) assessed as decrease in peak intensity at guanine base G15 at 5 uM under pH condition 7.4 by spectrophotometric titration analysis; type: nucleic-acid assay
[22] = test system: i-motif DNA; assay: Binding affinity to promoter i-motif DNA (unknown origin) assessed as fluorescence signal at 5 uM under pH condition 7.4 by fluorescence method; type: nucleic-acid assay
Outline: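 Ligand 5 μM with each nucleic acid at 15 μM in 10 mM Tris-HCl pH 7.4, 60 mM KCl; emission enhancement expressed as F/F0 against ligand without DNA.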

[23] = test system: Quadruplex DNA [UNDEFINED MUTATION]; assay: Binding affinity to telomeric Htg24 G-quadruplex DNA G15C mutant (unknown origin) assessed as fluorescence signal at 5 uM under pH condition 7.4 by fluorescence titration analysis; type: nucleic-acid assay; conditions: Homo sapiens
[24] = test system: Quadruplex DNA [UNDEFINED MUTATION]; assay: Effect on confirmation of telomeric Htg24 G-quadruplex DNA T19G mutant (unknown origin) assessed as hybrid topology at 5 uM at pH 7.4 by circular dichroism analysis; type: nucleic-acid assay; conditions: Homo sapiens; outline: as §2
[25] = test system: Quadruplex DNA [UNDEFINED MUTATION]; assay: Effect on confirmation of telomeric Htg24 G-quadruplex DNA T18G mutant (unknown origin) assessed as hybrid topology at 5 uM at pH 7.4 by circular dichroism analysis; type: nucleic-acid assay; conditions: Homo sapiens; outline: as §2

Activity [1]: Active
IC50 [2]: 12.8 µM
Activity [3]: inactive
Activity [4]: Active
Drug uptake [5]: Active
Activity [6]: Active
Activity [7]: Active
Activity [8]: Active
Activity [9]: Active
Activity [10]: inactive
Activity [11]: Active
Kb [12]: 620000 M⁻¹
Drug uptake [13]: Active
Activity [14]: Active
Activity [15]: Active
Activity [16]: inactive
Activity [17]: Active
Activity [18]: Active
Kb [19]: 367000 M⁻¹
solubility [20]: 122 µM
Activity [21]: Active
fold change (FC) [22]: 1
Activity [23]: inactive
Activity [24]: Active
Activity [25]: Active
Structure (SMILES): CN(C)c1ccc(/C=C/c2cc(/C=C3\Sc4ccccc4N3CCCN3CCOCC3)c3ccccc3[n+]2C)cc1.[I-]
